Data set [1] has as its target T1, Tyrosine-protein kinase JAK3 (Homo sapiens, UniProt P52333).
T1 sequence (P52333 whole entry): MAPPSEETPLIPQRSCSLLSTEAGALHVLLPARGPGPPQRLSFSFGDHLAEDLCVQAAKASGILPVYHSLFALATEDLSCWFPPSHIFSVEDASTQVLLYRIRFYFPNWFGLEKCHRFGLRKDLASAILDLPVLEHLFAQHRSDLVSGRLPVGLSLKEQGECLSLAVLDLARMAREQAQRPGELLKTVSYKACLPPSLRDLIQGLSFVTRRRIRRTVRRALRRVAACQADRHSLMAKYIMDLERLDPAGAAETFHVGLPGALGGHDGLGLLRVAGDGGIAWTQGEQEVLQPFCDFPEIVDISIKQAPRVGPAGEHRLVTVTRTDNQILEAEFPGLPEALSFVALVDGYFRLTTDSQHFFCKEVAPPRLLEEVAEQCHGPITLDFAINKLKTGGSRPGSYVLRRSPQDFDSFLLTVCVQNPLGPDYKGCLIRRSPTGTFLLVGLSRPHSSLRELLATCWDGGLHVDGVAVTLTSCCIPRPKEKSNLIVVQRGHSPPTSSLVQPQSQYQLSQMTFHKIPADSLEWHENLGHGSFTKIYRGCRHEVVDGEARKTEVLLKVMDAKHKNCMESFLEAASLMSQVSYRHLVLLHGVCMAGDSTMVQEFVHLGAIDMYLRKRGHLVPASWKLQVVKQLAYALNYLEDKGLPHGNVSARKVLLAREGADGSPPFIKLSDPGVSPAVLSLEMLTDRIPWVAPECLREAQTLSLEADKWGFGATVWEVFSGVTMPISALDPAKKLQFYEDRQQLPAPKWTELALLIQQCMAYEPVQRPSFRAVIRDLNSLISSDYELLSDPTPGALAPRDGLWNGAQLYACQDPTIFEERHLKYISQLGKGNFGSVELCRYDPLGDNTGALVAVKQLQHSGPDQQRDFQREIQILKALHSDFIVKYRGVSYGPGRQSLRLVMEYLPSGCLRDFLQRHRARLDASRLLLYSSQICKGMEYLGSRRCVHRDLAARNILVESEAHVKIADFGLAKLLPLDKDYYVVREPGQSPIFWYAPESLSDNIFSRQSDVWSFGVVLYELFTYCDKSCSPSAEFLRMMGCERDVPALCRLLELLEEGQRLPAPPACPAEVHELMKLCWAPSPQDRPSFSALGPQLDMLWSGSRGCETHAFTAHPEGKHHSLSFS
The data set is described as follows: Inhibition of recombinant human JAK3 (781 to 1124 residues) expressed in insect cells using 5FAM-GEEPLYWSFPAKKK-NH2 as substrate after 10 mins by caliper assay. The gist of the method: (§1)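 Biochemical kinase inhibition IC50 measured at 5 mM ATP. Values are the geometric mean of at least two independent experiments.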

Data set [2] addresses Non-receptor tyrosine-protein kinase TYK2 (Homo sapiens, UniProt P29597). The data set is described as follows: Inhibition of recombinant human N-terminal GST-tagged TYK2 (871 to 1187 residues) expressed in baculovirus expression system using 5FAM-GEEPLYWSFPAKKK-NH2 as substrate after 10 mins by caliper assay. The method in brief:
as §1

The target of data set [3] is Tyrosine-protein kinase JAK1 (Homo sapiens, UniProt P23458). The data set is described as follows: Inhibition of cytoplasmic recombinant human GST-tagged JAK1 (886 to 1154 residues) expressed in baculovirus at 1 uM. The gist of the method: (§2)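 Single-concentration screen at 1 μM across a panel of 386 kinases to profile broad kinase selectivity.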
Data set [4] addresses T2, Tyrosine-protein kinase JAK3 (Homo sapiens) (UniProt P52333).
T2 sequence (whole entry): T1 sequence (P52333 whole entry)
The data set is described as follows: Inhibition of recombinant human GST-tagged JAK3 (781 to 1124 residues) expressed in baculovirus at 1 uM. The gist of the method: as §2

For data set [5], the target named is T3, NUAK family SNF1-like kinase 1 (Homo sapiens) (UniProt O60285).
T3 sequence (whole entry): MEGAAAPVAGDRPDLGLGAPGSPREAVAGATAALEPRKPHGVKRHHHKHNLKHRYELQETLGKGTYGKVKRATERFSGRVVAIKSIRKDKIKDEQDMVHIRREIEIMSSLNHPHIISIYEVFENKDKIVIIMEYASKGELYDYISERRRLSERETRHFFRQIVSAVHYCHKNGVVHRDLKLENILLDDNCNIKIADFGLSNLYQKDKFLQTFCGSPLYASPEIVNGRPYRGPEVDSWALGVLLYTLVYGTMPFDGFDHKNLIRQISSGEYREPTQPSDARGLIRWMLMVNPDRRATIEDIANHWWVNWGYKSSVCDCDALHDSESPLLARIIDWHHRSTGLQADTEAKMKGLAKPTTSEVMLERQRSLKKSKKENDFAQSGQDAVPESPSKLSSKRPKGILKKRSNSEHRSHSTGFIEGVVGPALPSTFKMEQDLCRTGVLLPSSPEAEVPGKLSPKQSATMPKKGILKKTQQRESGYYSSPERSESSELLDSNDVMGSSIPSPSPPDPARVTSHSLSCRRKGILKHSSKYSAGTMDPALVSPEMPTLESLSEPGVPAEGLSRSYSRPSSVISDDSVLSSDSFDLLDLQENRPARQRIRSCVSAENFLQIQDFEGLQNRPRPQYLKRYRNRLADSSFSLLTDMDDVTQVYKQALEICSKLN
In words: Inhibition of recombinant human full length His-tagged NUAK1 expressed in baculovirus at 1 uM. The gist of the method:
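Kinase panel of 386 kinases, each screened at a single concentration of 1 μM.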

Data set [6] can be described thus: AUC in CD1 mouse at 50 mg/kg, po administered via gavage by LC/MS/MS analysis. The conditions noted are these: in vivo. It is filed as ADME, organism-based. The gist of the method: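 Mouse pharmacokinetics after oral dosing at 10 or 50 mg/kg. The 10 mg/kg dose was given in 10% HPbCD + 5% dextrose in WFI at pH 4. The 50 mg/kg dose was given in 5% SBECD in WFI at pH 2. Plasma exposure (AUC), half-life and oral bioavailability were derived.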

A further data set has as its system Mus musculus. In words: Time above EC50 for inhibition of JAK1 in CD1 mouse at 50 mg/kg, po administered via gavage. The conditions noted are these: in vivo.

Where only a bound is given, the exact number is not on record here.

Tyrosine-protein kinase JAK1, sequence (P23458 whole entry, the tested form may be a part): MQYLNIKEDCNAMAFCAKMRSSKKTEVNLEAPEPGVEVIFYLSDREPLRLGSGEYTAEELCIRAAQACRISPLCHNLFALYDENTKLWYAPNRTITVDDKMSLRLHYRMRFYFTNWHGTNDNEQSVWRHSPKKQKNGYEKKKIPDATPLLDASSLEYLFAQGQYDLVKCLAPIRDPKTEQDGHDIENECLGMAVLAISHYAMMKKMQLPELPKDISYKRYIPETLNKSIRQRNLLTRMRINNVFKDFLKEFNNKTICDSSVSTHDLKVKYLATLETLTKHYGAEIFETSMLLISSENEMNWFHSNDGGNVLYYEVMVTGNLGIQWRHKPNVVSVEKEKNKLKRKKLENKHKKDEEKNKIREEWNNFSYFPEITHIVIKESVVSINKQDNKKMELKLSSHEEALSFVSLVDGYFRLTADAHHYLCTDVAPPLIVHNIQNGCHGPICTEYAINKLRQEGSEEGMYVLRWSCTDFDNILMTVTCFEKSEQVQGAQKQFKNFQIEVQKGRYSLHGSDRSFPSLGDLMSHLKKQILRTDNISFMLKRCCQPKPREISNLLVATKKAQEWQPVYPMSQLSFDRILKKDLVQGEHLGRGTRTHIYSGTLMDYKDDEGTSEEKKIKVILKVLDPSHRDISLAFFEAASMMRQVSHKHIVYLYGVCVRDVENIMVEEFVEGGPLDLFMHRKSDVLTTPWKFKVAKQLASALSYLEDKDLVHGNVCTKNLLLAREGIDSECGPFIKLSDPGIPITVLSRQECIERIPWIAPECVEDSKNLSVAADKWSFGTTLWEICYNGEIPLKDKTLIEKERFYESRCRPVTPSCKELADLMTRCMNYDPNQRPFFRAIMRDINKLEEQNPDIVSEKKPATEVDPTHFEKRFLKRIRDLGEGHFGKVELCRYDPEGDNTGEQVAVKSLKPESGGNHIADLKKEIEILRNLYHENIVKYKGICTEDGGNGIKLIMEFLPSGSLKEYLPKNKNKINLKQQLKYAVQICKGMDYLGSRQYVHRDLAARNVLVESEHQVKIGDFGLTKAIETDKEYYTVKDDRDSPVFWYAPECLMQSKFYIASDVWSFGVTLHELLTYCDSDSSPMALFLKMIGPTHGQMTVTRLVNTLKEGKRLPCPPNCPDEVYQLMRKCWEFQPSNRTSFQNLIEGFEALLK
Non-receptor tyrosine-protein kinase TYK2, sequence (P29597 whole entry, the tested form may be a part): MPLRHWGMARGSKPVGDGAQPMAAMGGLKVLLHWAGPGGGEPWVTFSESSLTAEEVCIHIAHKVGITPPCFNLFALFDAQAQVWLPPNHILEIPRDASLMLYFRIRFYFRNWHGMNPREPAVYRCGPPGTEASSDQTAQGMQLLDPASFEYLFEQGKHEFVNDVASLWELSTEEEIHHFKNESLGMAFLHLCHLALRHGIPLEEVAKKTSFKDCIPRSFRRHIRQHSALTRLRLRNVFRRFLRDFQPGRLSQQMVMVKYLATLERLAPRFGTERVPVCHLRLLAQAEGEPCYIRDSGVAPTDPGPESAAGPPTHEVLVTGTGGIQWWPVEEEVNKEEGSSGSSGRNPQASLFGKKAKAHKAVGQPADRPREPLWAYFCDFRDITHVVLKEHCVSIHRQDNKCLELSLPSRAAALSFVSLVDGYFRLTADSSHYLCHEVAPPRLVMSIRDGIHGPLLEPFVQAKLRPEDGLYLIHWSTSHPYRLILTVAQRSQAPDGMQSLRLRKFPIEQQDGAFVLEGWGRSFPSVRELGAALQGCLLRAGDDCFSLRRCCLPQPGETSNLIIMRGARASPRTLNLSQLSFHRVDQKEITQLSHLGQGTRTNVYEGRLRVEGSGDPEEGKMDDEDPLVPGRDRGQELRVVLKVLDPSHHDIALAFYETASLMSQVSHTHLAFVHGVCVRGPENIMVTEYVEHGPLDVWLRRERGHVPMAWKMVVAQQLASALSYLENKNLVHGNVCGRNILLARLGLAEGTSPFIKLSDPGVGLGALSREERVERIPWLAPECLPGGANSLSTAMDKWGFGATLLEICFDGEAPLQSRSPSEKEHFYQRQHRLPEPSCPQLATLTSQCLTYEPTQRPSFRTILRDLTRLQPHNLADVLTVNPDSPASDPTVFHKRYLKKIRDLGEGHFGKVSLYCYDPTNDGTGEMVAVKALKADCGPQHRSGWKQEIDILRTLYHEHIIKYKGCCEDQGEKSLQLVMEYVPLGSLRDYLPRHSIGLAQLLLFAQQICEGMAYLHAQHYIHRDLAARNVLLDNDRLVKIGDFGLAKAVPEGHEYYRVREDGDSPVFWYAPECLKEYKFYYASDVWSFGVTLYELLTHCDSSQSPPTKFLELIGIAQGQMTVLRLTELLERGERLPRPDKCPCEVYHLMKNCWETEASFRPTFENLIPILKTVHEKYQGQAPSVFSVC

For the compound `CC[C@@H](C)Nc1nc(Nc2cc(N3C[C@@H]4C[C@H]3CN4C)cnc2F)ncc1C`, the IC50 in data set [1] and in data set [2] was more than 30 µM each time. In addition, the inhibition (commonly the relative decrease from the control value, in per cent) is 100% in data set [3], 46% in data set [4] and 71% in data set [5]. Moreover, the AUC (as a rule, the area under the concentration-time curve, a measure of exposure) in data set [6] stood at 18.9 µM·h. In addition, the Time with Mus musculus amounted to 12 h.

The values are drawn from ChEMBL document CHEMBL4138312 (J Med Chem, 2018).
